What was measured:
Assay type in all cases: cell-based
[1] = biological target: GABA-A receptor; alpha-3/beta-3/gamma-2 (Homo sapiens) (UniProt P18507+P28472+P34903); experiment: Efficacy was measured as modulation of the current in response to GABA at hGABA alpha-3-beta-3-gamma-2 receptor expressed in Xenopus oocytes; conditions: Oocyte
Outline: (§1)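 Two-electrode voltage clamp on Xenopus oocytes expressing each receptor combination. […] Value is percent increase or decrease of the EC20 GABA current.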

[2] = biological target: GABA-A receptor; alpha-5/beta-3/gamma-2 (Homo sapiens) (UniProt P18507+P28472+P31644); experiment: Efficacy was measured as modulation of the current in response to GABA at hGABA alpha-5-beta-3-gamma-2 receptor expressed in Xenopus oocytes; conditions: Oocyte; outline: as §1
[3] = biological target: GABA-A receptor; alpha-2/beta-3/gamma-2 (Homo sapiens) (UniProt P18507+P28472+P47869); experiment: Efficacy was measured as modulation of the current in response to GABA at hGABA alpha-2-beta-3-gamma-2 receptor expressed in Xenopus oocytes; conditions: Oocyte; outline: as §1
[4] = biological target: GABA-A receptor; alpha-1/beta-3/gamma-2 (Homo sapiens) (UniProt P14867+P18507+P28472); experiment: Efficacy was measured as modulation of the current in response to GABA at hGABA alpha-1-beta-3-gamma-2 receptor expressed in Xenopus oocytes; conditions: Oocyte; outline: as §1
[5] = biological target: T1, GABA-A receptor; alpha-3/beta-3/gamma-2 (Homo sapiens, UniProt P18507+P28472+P34903); experiment: Inhibition of [3H]Ro-151788 binding to recombinant human gamma-aminobutyric-acid A receptor alpha-3-beta-3-gamma-2 subtype expressed in L (tk-) cells
T1 sequence (P18507 whole entry): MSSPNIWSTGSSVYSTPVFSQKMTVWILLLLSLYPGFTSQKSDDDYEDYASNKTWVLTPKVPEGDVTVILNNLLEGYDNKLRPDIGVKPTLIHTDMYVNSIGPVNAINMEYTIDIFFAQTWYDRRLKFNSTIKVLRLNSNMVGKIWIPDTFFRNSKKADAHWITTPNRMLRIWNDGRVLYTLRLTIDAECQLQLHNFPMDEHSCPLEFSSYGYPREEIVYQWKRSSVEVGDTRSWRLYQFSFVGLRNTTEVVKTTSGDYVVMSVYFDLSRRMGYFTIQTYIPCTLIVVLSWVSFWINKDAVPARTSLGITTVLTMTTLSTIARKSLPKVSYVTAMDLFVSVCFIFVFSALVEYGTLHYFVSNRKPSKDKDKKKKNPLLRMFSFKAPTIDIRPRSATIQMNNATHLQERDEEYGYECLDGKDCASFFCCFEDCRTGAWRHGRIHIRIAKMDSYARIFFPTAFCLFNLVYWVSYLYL
T1 sequence (P28472 whole entry): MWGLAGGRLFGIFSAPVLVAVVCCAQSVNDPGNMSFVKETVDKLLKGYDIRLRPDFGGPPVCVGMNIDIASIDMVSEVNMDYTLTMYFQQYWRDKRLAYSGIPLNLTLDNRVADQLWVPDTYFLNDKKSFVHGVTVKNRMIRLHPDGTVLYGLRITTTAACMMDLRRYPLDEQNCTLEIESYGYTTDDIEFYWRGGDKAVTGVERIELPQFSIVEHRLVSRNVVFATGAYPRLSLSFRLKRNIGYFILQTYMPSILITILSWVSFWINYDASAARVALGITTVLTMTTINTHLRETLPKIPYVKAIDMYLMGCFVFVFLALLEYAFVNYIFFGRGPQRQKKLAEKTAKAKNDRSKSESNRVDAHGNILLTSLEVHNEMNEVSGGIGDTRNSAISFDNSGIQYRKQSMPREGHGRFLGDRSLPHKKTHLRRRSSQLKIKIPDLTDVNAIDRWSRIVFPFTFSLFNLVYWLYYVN
T1 sequence (P34903 whole entry): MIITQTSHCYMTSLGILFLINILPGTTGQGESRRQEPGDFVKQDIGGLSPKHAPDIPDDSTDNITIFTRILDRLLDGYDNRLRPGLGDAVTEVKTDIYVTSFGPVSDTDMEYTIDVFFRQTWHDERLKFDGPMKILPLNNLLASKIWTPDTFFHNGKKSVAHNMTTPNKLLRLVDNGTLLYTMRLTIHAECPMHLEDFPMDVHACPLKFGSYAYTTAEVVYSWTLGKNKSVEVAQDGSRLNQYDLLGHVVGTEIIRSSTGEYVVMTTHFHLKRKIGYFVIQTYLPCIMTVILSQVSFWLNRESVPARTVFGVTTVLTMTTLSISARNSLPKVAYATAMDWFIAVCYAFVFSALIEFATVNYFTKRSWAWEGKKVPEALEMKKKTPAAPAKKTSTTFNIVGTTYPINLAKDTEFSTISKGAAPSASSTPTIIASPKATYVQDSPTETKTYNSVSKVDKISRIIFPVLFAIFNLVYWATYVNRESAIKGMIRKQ

[6] = biological target: T2, GABA-A receptor; alpha-5/beta-3/gamma-2 (Homo sapiens, UniProt P18507+P28472+P31644); experiment: Inhibition of [3H]Ro-151788 binding to recombinant human gamma-aminobutyric-acid A receptor alpha-5-beta-3-gamma-2 subtype expressed in L (tk-) cells
T2 sequence (P18507 whole entry): T1 sequence (P18507 whole entry)
T2 sequence (P28472 whole entry): T1 sequence (P28472 whole entry)
T2 sequence (P31644 whole entry): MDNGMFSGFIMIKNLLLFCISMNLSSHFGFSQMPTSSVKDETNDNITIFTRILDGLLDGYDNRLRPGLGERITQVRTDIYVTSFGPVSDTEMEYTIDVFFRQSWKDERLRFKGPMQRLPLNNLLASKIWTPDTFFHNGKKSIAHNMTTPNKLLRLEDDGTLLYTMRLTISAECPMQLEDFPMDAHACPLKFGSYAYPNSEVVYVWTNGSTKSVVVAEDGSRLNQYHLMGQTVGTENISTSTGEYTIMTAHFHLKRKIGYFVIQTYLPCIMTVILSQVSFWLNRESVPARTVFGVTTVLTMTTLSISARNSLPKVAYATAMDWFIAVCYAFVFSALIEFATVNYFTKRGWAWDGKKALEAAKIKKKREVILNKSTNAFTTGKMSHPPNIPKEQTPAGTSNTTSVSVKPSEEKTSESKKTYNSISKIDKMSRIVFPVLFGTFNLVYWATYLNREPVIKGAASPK

[7] = biological target: T3, GABA-A receptor; alpha-2/beta-3/gamma-2 (Homo sapiens, UniProt P18507+P28472+P47869); experiment: Inhibition of [3H]Ro-151788 binding to recombinant human gamma-aminobutyric acid A receptor alpha-2-beta-3-gamma-2 subtype expressed in L (tk-) cells
T3 sequence (P18507 whole entry): T1 sequence (P18507 whole entry)
T3 sequence (P28472 whole entry): T1 sequence (P28472 whole entry)
T3 sequence (P47869 whole entry): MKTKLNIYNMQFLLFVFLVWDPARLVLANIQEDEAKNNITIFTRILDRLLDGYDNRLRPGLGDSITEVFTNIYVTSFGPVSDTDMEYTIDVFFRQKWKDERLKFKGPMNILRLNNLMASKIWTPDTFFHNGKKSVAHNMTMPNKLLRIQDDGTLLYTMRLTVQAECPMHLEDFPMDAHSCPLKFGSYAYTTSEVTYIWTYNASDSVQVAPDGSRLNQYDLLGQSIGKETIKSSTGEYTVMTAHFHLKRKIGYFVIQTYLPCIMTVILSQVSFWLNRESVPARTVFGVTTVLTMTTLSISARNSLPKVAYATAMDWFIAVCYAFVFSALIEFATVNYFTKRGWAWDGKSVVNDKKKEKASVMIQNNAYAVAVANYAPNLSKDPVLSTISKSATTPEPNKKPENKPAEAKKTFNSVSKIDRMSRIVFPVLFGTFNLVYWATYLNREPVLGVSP

[8] = biological target: T4, GABA-A receptor; alpha-1/beta-3/gamma-2 (Homo sapiens, UniProt P14867+P18507+P28472); experiment: Inhibition of [3H]Ro-151788 binding to recombinant human gamma-aminobutyric-acid A receptor alpha-1-beta-3-gamma-2 subtype expressed in L (tk-) cells
T4 sequence (P14867 whole entry): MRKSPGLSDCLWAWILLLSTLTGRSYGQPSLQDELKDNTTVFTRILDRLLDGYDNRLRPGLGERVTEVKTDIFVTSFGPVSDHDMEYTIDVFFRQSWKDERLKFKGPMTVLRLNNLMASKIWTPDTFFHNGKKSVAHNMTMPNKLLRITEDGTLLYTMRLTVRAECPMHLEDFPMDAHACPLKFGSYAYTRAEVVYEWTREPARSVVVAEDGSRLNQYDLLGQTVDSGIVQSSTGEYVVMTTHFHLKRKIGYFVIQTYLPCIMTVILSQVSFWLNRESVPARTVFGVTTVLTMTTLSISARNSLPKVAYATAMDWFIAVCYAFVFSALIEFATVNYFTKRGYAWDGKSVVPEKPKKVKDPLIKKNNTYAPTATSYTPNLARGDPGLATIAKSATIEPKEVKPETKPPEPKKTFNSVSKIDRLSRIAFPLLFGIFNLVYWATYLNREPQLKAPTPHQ
T4 sequence (P18507 whole entry): T1 sequence (P18507 whole entry)
T4 sequence (P28472 whole entry): T1 sequence (P28472 whole entry)

SMILES	Efficacy [1] [%]	Efficacy [2] [%]	Efficacy [3] [%]	Efficacy [4] [%]	Ki [5] [nM]	Ki [6] [nM]	Ki [7] [nM]	Ki [8] [nM]
CN1C(=O)CN=C(c2ccccc2)c2cc(Cl)ccc21	118	106	138	103				
CN(C)Cc1cccc(COc2nn3c(-c4ccccc4)nnc3c3c2C2CCC3CC2)c1	-16	-25			24	4.5	64	190
CCOc1cccnc1COc1nn2c(-c3ccccc3)nnc2c2c1C1CCC2CC1	46			66	1.1	0.36	2.8	3.9
Cc1ccc(-c2nnc3c4c(c(OCc5ccccn5)nn23)C2CCC4CC2)cc1	40	6	14	9	32	4.7	120	310
Cc1cc(C)n(COc2nn3c(-c4ccccc4)nnc3c3c2C2CCC3CC2)n1	7	1		31	2.3	0.26	7.5	23
Cn1ccnc1COc1nn2c(-c3ccccc3)nnc2c2c1C1CCC2CC1	24			24	4.3	0.45	7.1	19
N#Cc1cccc(COc2nn3c(-c4ccccc4)nnc3c3c2C2CCC3CC2)c1	38	23		23	66	7.8	180	> 1000
c1ccc(-c2nnc3c4c(c(OCn5cccn5)nn23)C2CCC4CC2)cc1	0			76	19	2.7	43	130
c1ccc(-c2nnc3c4c(c(OCc5cccnc5)nn23)C2CCC4CC2)cc1	20			51	25	6.5	68	150
CCn1ccnc1COc1nn2c(-c3ccccc3)nnc2c2c1C1CCC2CC1	23			26	1	0.29	2.3	3.3
Cn1cnc(COc2nn3c(-c4ccccc4)nnc3c3c2C2CCC3CC2)n1	88	26	16	26	8	2.1	16	31
c1ccc(COc2nn3c(-c4cccnc4)nnc3c3c2C2CCC3CC2)nc1	9	31		36	38	2.7	54	260
Cc1cnc(COc2nn3c(-c4ccccc4)nnc3c3c2C2CCC3CC2)c(C)c1	-2			34	0.71	0.2	3.4	3.4
COc1ccc(-c2nnc3c4c(c(OCc5ccccn5)nn23)C2CCC4CC2)cc1	33			14	52	4.2	74	230
COCCOc1cccnc1COc1nn2c(-c3ccccc3)nnc2c2c1C1CCC2CC1	97			77	3.9	0.5	9.8	13
Cc1ccc(COc2nn3c(-c4ccccc4)nnc3c3c2C2CCC3CC2)nc1	74			100	15	1.2	17	56
c1ccc(COc2cccnc2COc2nn3c(-c4ccccc4)nnc3c3c2C2CCC3CC2)cc1	132			178	20	7	100	160
c1ccc(-c2nnc3c4c(c(OCc5ccccn5)nn23)C2CCC4CC2)cc1		18			13	1.2	26	71
c1ccc(-c2nnc3c4c(c(OCc5ncccc5OCC5CC5)nn23)C2CCC4CC2)cc1	139	50		175	2.3	0.75	5.6	6.9
c1ccc(-c2nnc3c4c(c(OCc5nccs5)nn23)C2CCC4CC2)cc1	27			84	18	2.7	35	100
